Test results reported in ChEMBL document CHEMBL5058577, “EUbOPEN Chemogenomics Library 2 (Multiplex)” (2022).

Tested on: Fibroblast
Assay: Multiplex assay against human fibroblast
Format: toxicity, cell-based
How it was run: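 Compound was added to live cells that had been stained at seeding with Hoechst33342, BioTracker Green Microtubule Cytoskeleton Dye, MitoTracker Red and Annexin V Alexa Fluor 680, and imaging followed on a CQ1 microscope at 37°C and 5% CO2. CellPathfinder machine-learning gating divided cells into Hoechst high-intensity objects or normal cells, normal cells into healthy, pyknosed or fragmented nuclei, and pyknosed cells into mitotic or apoptotic. Tubulin, mitochondrial-mass and membrane-permeability phenotypes are per cents of healthy-nucleus cells.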

[1] = 12 h, 1 µM, compound concentration 1 uM, replicate 1
[2] = 12 h, 1 µM, compound concentration 1 uM, replicate 2
[3] = 12 h, 10 µM, compound concentration 10 uM, replicate 1
[4] = 12 h, 10 µM, compound concentration 10 uM, replicate 2
[5] = 24 h, 1 µM, compound concentration 1 uM, replicate 1
[6] = 24 h, 1 µM, compound concentration 1 uM, replicate 2
[7] = 24 h, 10 µM, compound concentration 10 uM, replicate 1
[8] = 24 h, 10 µM, compound concentration 10 uM, replicate 2
[9] = 48 h, 1 µM, compound concentration 1 uM, replicate 1
[10] = 48 h, 1 µM, compound concentration 1 uM, replicate 2
[11] = 48 h, 10 µM, compound concentration 10 uM, replicate 1
[12] = 48 h, 10 µM, compound concentration 10 uM, replicate 2

SMILES: Cc1nc2ccc(Oc3ccc(F)cc3)cc2c(=O)n1C[C@H]1CCCN(C(C)C)C1.Cl
- Population Apoptotic (%) [1]: 34%
- Population Fragmented Nuclei (%) [1]: 19%
- Population Healthy Nuclei (%) [1]: 67%
- Population Hoechst High Intensity Objects (%) [1]: 5%
- Population Membrane Permeable-Phenotype (%) [1]: 1%
- Population Mitochondria Different-Phenotype (%) [1]: 4%
- Population Mitotic Cells (%) [1]: 65%
- Population Normal (%) [1]: 94%
- Population Pyknosed Nuclei (%) [1]: 13%
- Population Tubulin-Different-Phenotype (%) [1]: 31%
- Total Cell Count [1]: 184
- Population Apoptotic (%) [2]: 44%
- Population Fragmented Nuclei (%) [2]: 24%
- Population Healthy Nuclei (%) [2]: 47%
- Population Hoechst High Intensity Objects (%) [2]: 9%
- Population Membrane Permeable-Phenotype (%) [2]: 21%
- Population Mitochondria Different-Phenotype (%) [2]: 8%
- Population Mitotic Cells (%) [2]: 55%
- Population Normal (%) [2]: 90%
- Population Pyknosed Nuclei (%) [2]: 29%
- Population Tubulin-Different-Phenotype (%) [2]: 70%
- Total Cell Count [2]: 111
- Population Apoptotic (%) [3]: 53%
- Population Fragmented Nuclei (%) [3]: 19%
- Population Healthy Nuclei (%) [3]: 61%
- Population Hoechst High Intensity Objects (%) [3]: 4%
- Population Membrane Permeable-Phenotype (%) [3]: 1%
- Population Mitochondria Different-Phenotype (%) [3]: 22%
- Population Mitotic Cells (%) [3]: 46%
- Population Normal (%) [3]: 95%
- Population Pyknosed Nuclei (%) [3]: 19%
- Population Tubulin-Different-Phenotype (%) [3]: 88%
- Total Cell Count [3]: 241
- Population Apoptotic (%) [4]: 61%
- Population Fragmented Nuclei (%) [4]: 36%
- Population Healthy Nuclei (%) [4]: 44%
- Population Hoechst High Intensity Objects (%) [4]: 3%
- Population Membrane Permeable-Phenotype (%) [4]: 5%
- Population Mitochondria Different-Phenotype (%) [4]: 25%
- Population Mitotic Cells (%) [4]: 38%
- Population Normal (%) [4]: 96%
- Population Tubulin-Different-Phenotype (%) [4]: 80%
- Total Cell Count [4]: 205
- Population Apoptotic (%) [5]: 66%
- Population Fragmented Nuclei (%) [5]: 17%
- Population Healthy Nuclei (%) [5]: 68%
- Population Hoechst High Intensity Objects (%) [5]: 3%
- Population Membrane Permeable-Phenotype (%) [5]: 1%
- Population Mitochondria Different-Phenotype (%) [5]: 6%
- Population Mitotic Cells (%) [5]: 33%
- Population Normal (%) [5]: 96%
- Population Pyknosed Nuclei (%) [5]: 13%
- Population Tubulin-Different-Phenotype (%) [5]: 30%
- Total Cell Count [5]: 186
- Population Apoptotic (%) [6]: 38%
- Population Fragmented Nuclei (%) [6]: 29%
- Population Healthy Nuclei (%) [6]: 50%
- Population Hoechst High Intensity Objects (%) [6]: 7%
- Population Membrane Permeable-Phenotype (%) [6]: 19%
- Population Mitochondria Different-Phenotype (%) [6]: 17%
- Population Mitotic Cells (%) [6]: 61%
- Population Normal (%) [6]: 92%
- Population Pyknosed Nuclei (%) [6]: 20%
- Population Tubulin-Different-Phenotype (%) [6]: 73%
- Total Cell Count [6]: 112
- Population Apoptotic (%) [7]: 67%
- Population Fragmented Nuclei (%) [7]: 27%
- Population Healthy Nuclei (%) [7]: 58%
- Population Hoechst High Intensity Objects (%) [7]: 3%
- Population Membrane Permeable-Phenotype (%) [7]: 0%
- Population Mitochondria Different-Phenotype (%) [7]: 27%
- Population Mitotic Cells (%) [7]: 32%
- Population Normal (%) [7]: 96%
- Population Pyknosed Nuclei (%) [7]: 13%
- Population Tubulin-Different-Phenotype (%) [7]: 84%
- Total Cell Count [7]: 290
- Population Apoptotic (%) [8]: 54%
- Population Fragmented Nuclei (%) [8]: 30%
- Population Healthy Nuclei (%) [8]: 52%
- Population Hoechst High Intensity Objects (%) [8]: 6%
- Population Membrane Permeable-Phenotype (%) [8]: 1%
- Population Mitochondria Different-Phenotype (%) [8]: 29%
- Population Mitotic Cells (%) [8]: 45%
- Population Normal (%) [8]: 93%
- Population Pyknosed Nuclei (%) [8]: 17%
- Population Tubulin-Different-Phenotype (%) [8]: 87%
- Total Cell Count [8]: 187
- Population Apoptotic (%) [9]: 66%
- Population Fragmented Nuclei (%) [9]: 25%
- Population Healthy Nuclei (%) [9]: 66%
- Population Hoechst High Intensity Objects (%) [9]: 3%
- Population Membrane Permeable-Phenotype (%) [9]: 0%
- Population Mitochondria Different-Phenotype (%) [9]: 2%
- Population Mitotic Cells (%) [9]: 33%
- Population Normal (%) [9]: 96%
- Population Pyknosed Nuclei (%) [9]: 8%
- Population Tubulin-Different-Phenotype (%) [9]: 33%
- Total Cell Count [9]: 184
- Population Apoptotic (%) [10]: 42%
- Population Fragmented Nuclei (%) [10]: 36%
- Population Healthy Nuclei (%) [10]: 44%
- Population Hoechst High Intensity Objects (%) [10]: 5%
- Population Membrane Permeable-Phenotype (%) [10]: 6%
- Population Mitochondria Different-Phenotype (%) [10]: 13%
- Population Mitotic Cells (%) [10]: 57%
- Population Normal (%) [10]: 94%
- Population Pyknosed Nuclei (%) [10]: 19%
- Population Tubulin-Different-Phenotype (%) [10]: 68%
- Total Cell Count [10]: 105
- Population Apoptotic (%) [11]: 66%
- Population Fragmented Nuclei (%) [11]: 23%
- Population Healthy Nuclei (%) [11]: 65%
- Population Hoechst High Intensity Objects (%) [11]: 9%
- Population Membrane Permeable-Phenotype (%) [11]: 0%
- Population Mitochondria Different-Phenotype (%) [11]: 20%
- Population Mitotic Cells (%) [11]: 33%
- Population Normal (%) [11]: 90%
- Population Pyknosed Nuclei (%) [11]: 10%
- Population Tubulin-Different-Phenotype (%) [11]: 85%
- Total Cell Count [11]: 290
- Population Apoptotic (%) [12]: 68%
- Population Fragmented Nuclei (%) [12]: 33%
- Population Healthy Nuclei (%) [12]: 53%
- Population Hoechst High Intensity Objects (%) [12]: 3%
- Population Membrane Permeable-Phenotype (%) [12]: 2%
- Population Mitochondria Different-Phenotype (%) [12]: 19%
- Population Mitotic Cells (%) [12]: 32%
- Population Normal (%) [12]: 96%
- Population Pyknosed Nuclei (%) [12]: 12%
- Total Cell Count [12]: 201
